Source: PubChem BioAssay
Shown are actives, neighbours in structure and some others; about 2.5% of the full set was active somewhere.
mABHD4 FP – ABHD4 (mouse) inhibition, primary FP screen; AID 720543; Q8VD66; inhibition, % at 8.92 µM; 370,000 compounds, 0.54% hits; purified mABHD4, FP-Rh probe fluorescence polarization;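 active means inhibition exceeding the mean over every tested compound plus 3 SD, cut at about 30% in these data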;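 further: 0% = plate median of compound wells and 100% = S159A mutant with DMSO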
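system = mouse ABHD4 enzyme, wild type | medium = HEPES pH 7.0, NaCl, Pluronic buffer | also added = FP-Rh probe | incubation = Enzyme–compound pre-incubation 45 min, then probe 60 min, both 25 °C | technique = fluorescence polarization, excitation 525 nm, emission 598 nm, BODIPY TMR filters | controls = S159A mutant high control, sample median low control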
PRMT1 FP inh – blocks human protein arginine methyltransferase 1; Q99873; recombinant PRMT1, activity-based probe fluorescence polarization; inhibition, % at 2.79 µM; 370,000 compounds, 1.3% hits; AID 652257;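 active means inhibition above about 21% made by adding two undisclosed values, limit read from the data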
Target sequence (Q99873 whole entry, looked up): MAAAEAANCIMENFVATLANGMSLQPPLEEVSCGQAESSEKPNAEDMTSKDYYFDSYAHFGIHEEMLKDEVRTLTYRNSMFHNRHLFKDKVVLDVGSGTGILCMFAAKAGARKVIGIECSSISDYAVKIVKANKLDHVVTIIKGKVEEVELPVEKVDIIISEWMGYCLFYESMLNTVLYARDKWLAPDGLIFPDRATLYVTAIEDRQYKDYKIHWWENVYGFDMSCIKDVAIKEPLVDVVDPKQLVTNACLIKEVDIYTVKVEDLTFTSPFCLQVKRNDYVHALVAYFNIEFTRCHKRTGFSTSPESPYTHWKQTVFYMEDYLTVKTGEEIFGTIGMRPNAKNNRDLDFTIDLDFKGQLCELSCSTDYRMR
SIAE inh – human SIAE inhibition, primary screen | 370,000 compounds, 0.69% hits | SIAE FP-Rh probe binding, fluorescence polarization | AID 1053197 | inhibition, % at 9.66 µM | Q9HAT2;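 active means inhibition above a cutoff: mean of compounds within the control limits plus 3 SD of those, cut at about 17% in these data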;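 further: 0% = plate median of compound wells and 100% = probe without SIAE protein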
HTRA1 inhibitor – blocks human HTRA1 serine peptidase | 340,000 compounds, 0.5% hits | Q92743 | inhibition, % at 5.96 µM | recombinant HTRA1, FP-rhodamine activity-based probe, fluorescence polarization; in the data active means inhibition above about 36%;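 further: 0% = enzyme with DMSO and 100% = wells lacking enzyme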
TCR-CD3 inh – blocks the human TCR-CD3 interaction; inhibition, % at 9.4 µM; 360,000 compounds, 0.37% hits; TAMRA-labeled TCR probe fluorescence, biochemical;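 further: recombinant mutant TCR 2C K166C tagged with TAMRA read by polarization; 0% = receptor in buffer alone and 100% = receptor with positive control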
HTRA1 inh conf – HTRA1 (human) inhibition, confirmation; shares compounds with HTRA1 inhibitor; AID 540248; 1,600 compounds, 66% hits; recombinant HTRA1, FP-rhodamine activity-based probe, fluorescence polarization; inhibition, % at 5.96 µM;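 active means mean inhibition over three repeats above a set limit taken from the earlier primary screen, cut at about 37% in these data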;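 further: 0% = HTRA1 with DMSO and 100% = wells lacking HTRA1; inhibitors block probe binding so polarization drops and inhibition rises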
BSA TAMRA ctr – BSA probe counter-screen for TCR-CD3 inhibitors. shares compounds with TCR-CD3 inh. 1,200 compounds, 10% hits. inhibition, % at 9.4 µM. TAMRA-labeled BSA probe fluorescence counterscreen; in the data active means inhibition above about 23%;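 further: 0% = buffer low control and 100% = reference high control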
TCR-CD3 inh conf – TCR-CD3 interaction inhibition, confirmation; shares compounds with TCR-CD3 inh; TAMRA-labeled TCR probe fluorescence binding assay; inhibition, % at 9.4 µM; 1,200 compounds, 48% hits
PRMT1 confirm – confirmation of human PRMT1 inhibitors; shares compounds with PRMT1 FP inh; recombinant His-PRMT1, activity-based probe fluorescence polarization; inhibition, % at 2.79 µM; 3,300 compounds, 42% hits; AID 687036;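 active means mean inhibition across replicates above the hit cutoff derived for the earlier primary screen, cut at about 22% in these data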
mABHD4 conf – confirmation of mouse ABHD4 inhibitors; shares compounds with mABHD4 FP; purified mABHD4, FP-Rh probe fluorescence polarization; inhibition, % at 8.92 µM; 1,800 compounds, 55% hits; AID 720658;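 active means mean inhibition across replicates above the hit cutoff set in the primary screen, cut at about 30% in these data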;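 further: 0% = wild-type ABHD4 with DMSO and 100% = catalytically dead S159A mutant with DMSO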
* marks the source's active call; other numbers are inactive results; . = not tested or not shown; ! = a repeat was not active. Unless noted, no stated cut-off is given here; in the data, active means inhibition above about 19%; inactive means the rest.

SMILES	mABHD4 FP	PRMT1 FP inh	SIAE inh	HTRA1 inhibitor	TCR-CD3 inh	HTRA1 inh conf	mABHD4 conf	others
NC(=O)c1csc(CCNC(=O)c2ccccc2)n1	6	-4	-2	3	1	.	.
O=C(N/N=C/c1ccc(O)c(O)c1)NC12CC3CC(CC(C3)C1)C2	33*	4	12	68*	-4	82*	31*
COc1cc(C(=O)N(Cc2ccccc2)c2cccc(C)c2)ccc1OCC(=O)N1CCOCC1	-5	6	-3	-4	-7	.	.
CCn1cc(CNC(=S)Nc2cccc(Cl)c2C)cn1	1	-4	-4	-19	7	.	.
COC(=O)[C@@]1(Cc2ccc(F)cc2)[C@H]2c3cc(C(=O)N4CCCC4)n(Cc4ccc(S(C)(=O)=O)cc4)c3C[C@H]2CN1C(=O)c1ccccc1	6	-1	1	.	9	.	.
Cc1onc(-c2c(F)cccc2Cl)c1C(=O)Nc1cccc(S(=O)(=O)NC2=NCCC2)c1	1	16	-3	-6	-5	.	.
O=C(O)[C@H]1CCCC[C@H]1C(=O)Nc1ccc(Nc2ccccc2)cc1	42*	12	7	67*	-5	21	19
CCCCCCCCCCCCCCCC[N+](C)(C)CCl	50*	1	-3	65*	11	74*	12
Cc1oc2c(O)c(O)ccc2c(=O)c1-c1ccc(Cl)cc1	41*	13	-1	69*	13	91*	25
NC(=S)NN=Cc1nccc2c(C(F)(F)F)cccc12	31*	-1	6	69*	-3	80*	32*
O=C(CCc1ccccc1)c1ccc2c(c1)OCCCO2	0	3	-3	-20	0	.	.
O=C(O)c1ccc(N=Nc2c(O)ccc3ncccc23)cc1	73*	3	1	39*	-14	29	80*
O=C(O)CCCN1C(=O)C2C3CC(C2C1=O)C1C(c2ccccc2)c2sc(=O)[nH]c2SC31 (stereo not given)	-2	12	6	2	3	.	.
CCOC(=O)Cc1csc(NC(=O)NC2(C(F)(F)F)Oc3cc(Cl)c(Cl)cc3O2)n1	30*	9	-1	37*	6	64*	13
C[C@@H]1[C@@H](c2ccccc2)c2cc3ccccc3nc2-c2nc3ccccc3cc2[C@@H]1C(=O)N1CCCC1	1	2	-1	.	.	.	.
COc1ccc([N+](=O)[O-])cc1NC(=O)C(C)c1ccccc1 (stereo not given)	-1	-4	1	-8	0	.	.
COc1ccc(C2CC(c3ccccc3)=NN2c2ccc(C(N)=O)cc2)cc1 (stereo not given)	7	4	8	2	1	.	.
COc1ccc(C(=O)C(=NN)c2ccccc2)cc1	3	-3	-5	-6	1	.	.
Cc1[nH]c(N=Nc2ccccc2)nc1N=Nc1ccccc1	45*	-2	2	74*	3	75*	62*
COc1cccc(CCC(=O)N2CCC(n3nccc3NC(=O)CC(C)C)CC2)c1	2	-2	-4	4	-3	.	.
CCN(CC)c1ccc(N=Cc2ccc(N(CC)CC)cc2O)cc1	39*	24*	6	65*	-2	6	19
Cc1ccc(C(C)C)c(OCC(=O)NC2CCN(C)CC2)c1	0	1	3	-1	9	.	.
O=C(N/N=C/c1cc(Br)c(O)c(Br)c1O)c1ccc2c(c1)OCCO2	49*	2	14	44*	25*	41*	58*	BSA TAMRA ctr=-33;TCR-CD3 inh conf=20*
CCCCC(=O)Nc1nc(C)c(-c2csc(Nc3cc(OC)ccc3OC)n2)s1	42*	0	8	39*	1	26	66*
O=C1C=C(N2CCOCC2)c2ccccc2C1=O	24	4	-10	21	1	.	.
SMILES	mABHD4 FP	PRMT1 FP inh	SIAE inh	HTRA1 inhibitor	TCR-CD3 inh	HTRA1 inh conf	mABHD4 conf	others
O=C(O)c1ccccc1NS(=O)(=O)c1ccc(N/N=C/c2ccc(O)c(O)c2)c([N+](=O)[O-])c1	81*	33*	-1	66*	19*	143*	100*	BSA TAMRA ctr=6;TCR-CD3 inh conf=43*;PRMT1 confirm=40*
Fc1cccc(Cl)c1CNc1ccc(N2CCCC2)cc1	32*	6	11	47*	5	32	49*
O=c1c2ccccc2nc(COc2ccccc2)n1/N=C/c1ccc(O)c(O)c1	36*	0	-2	72*	17	82*	11
Cc1cc(C)nc(SCC(=O)Nc2ccnc3ccccc23)n1	7	1	3	-5	5	.	.
C/C(=N/NC(=O)c1cc(O)c(O)c(O)c1)c1ccc([N+](=O)[O-])cc1	32*	16	13	76*	55*	57*	26	BSA TAMRA ctr=-11;TCR-CD3 inh conf=36*
CC(=O)Nc1ccc(S(=O)(=O)NC(C)c2ccncc2)cc1 (stereo not given)	-1	1	3	-1	-6	.	.
O=c1cc(O)c2ccc(O)cc2o1	13	2	-1	-2	-10	.	.
Cc1ccc(O)c(/C=N/NC(=O)c2[nH]ncc2Br)c1	-1	-1	1	2	13	.	.
CC(C)NC(=O)/C(C#N)=C/c1ccc(N(C)C)o1	-4	-43	5	2	4	.	.
CN1C(=O)NC(c2ccccc2[N+](=O)[O-])C2=C1CC(C)(C)CC2=O (stereo not given)	8	18	1	3	6	.	.
Cc1ccc(S(=O)(=O)N2CCCC2C(=O)NCc2ccc3c(c2)OCO3)cc1 (stereo not given)	-5	-1	-3	8	2	.	.
Oc1ccc2[nH]cc(-c3cccs3)c2c1-c1ccccc1	27	5	2	.	.	.	.
Cc1c(Br)c(=O)oc2c(Br)c(O)c(O)cc12	51*	29*	13	64*	25*	83*	53*	BSA TAMRA ctr=-9;TCR-CD3 inh conf=17;PRMT1 confirm=35*
O=c1[nH]nc(CNc2ccc(O)cc2)c2ccccc12	82*	25*	79*	85*	89*	9	37*	BSA TAMRA ctr=12;TCR-CD3 inh conf=12
O=c1[nH]c(CN2CCN(S(=O)(=O)c3ccccc3C(F)(F)F)CC2)nc2sc3c(c12)CCCC3	4	0	-4	-18	-2	.	.
